{"source": "ChEMBL document CHEMBL3877293", "about": "“Synthesis and Antineoplastic Evaluation of Novel Unsymmetrical 1,3,4-Oxadiazoles” (J Med Chem, 2016)", "key": {"[1]": {"assay": "Cell cycle arrest in human NB-1 cells assessed as G1 phase accumulation at 1 uM after 48 hrs by propidium iodide staining based flow cytometry (reference value: 85.9%)", "conditions": "nb1, 48 h"}, "[2]": {"assay": "Antiproliferative activity against human IBR3G cells after 72 hrs by XTT assay", "format": "cell-based", "outline": "(§1)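 Cells plated at 1500–2000 per well by doubling time, treated after 24 h with a concentration series in six triplicate wells, and incubated 72 h without a medium change. XTT reagent was then added for 4 h at 37 °C and absorbance read at 490 nm. IC50 is the concentration halving absorbance versus untreated cells. Experiments run in triplicate.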"}, "[3]": {"assay": "Cell cycle arrest in human NB1 hTERT cells assessed as sub G1 phase accumulation at 1 uM after 72 hrs by propidium iodide staining based flow cytometry relative to control", "format": "functional"}, "[4]": {"assay": "Induction of apoptosis in human NB1 hTERT cells assessed as necrotic cells at 5 uM after 72 hrs by Annexin-V FITC/propidium iodide staining based flow cytometry (reference value: 1.6%)", "format": "functional"}, "[5]": {"assay": "Cell cycle arrest in human Kelly cells assessed as G1 phase accumulation at 1 uM after 24 hrs by propidium iodide staining based flow cytometry (reference value: 65.9 +/- 1.87%)", "format": "functional"}, "[6]": {"assay": "Cell cycle arrest in human NCI-H1299 cells assessed as sub G1 phase accumulation at 1 uM after 48 hrs by propidium iodide staining based flow cytometry relative to control", "format": "functional"}, "[7]": {"assay": "Cell cycle arrest in human MCF7 cells assessed as G2/M phase accumulation at 1 uM after 144 hrs by propidium iodide staining based flow cytometry (reference value: 16.3%)", "format": "functional"}, "[8]": {"assay": "Cell cycle arrest in human Kelly cells assessed as S phase accumulation at 1 uM after 24 hrs by propidium iodide staining based flow cytometry (reference value: 16.1 +/- 1.28%)", "format": "functional"}, "HeLa [9]": {"tested_on": "HeLa", "assay": "Induction of apoptosis in human HeLa cells assessed as live cells at 5 uM after 48 hrs by Annexin-V FITC/propidium iodide staining based flow cytometry (reference value: 91.1%)", "format": "functional"}, "[10]": {"assay": "Induction of apoptosis in human NB-1 cells assessed as necrotic cells at 5 uM after 72 hrs by Annexin-V FITC/propidium iodide staining based flow cytometry (reference value: 0.2%)", "format": "cell-based", "conditions": "nb1, 72 h"}, "[11]": {"assay": "Cell cycle arrest in human A549 cells assessed as G1 phase accumulation at 1 uM after 24 hrs by propidium iodide staining based flow cytometry (reference value: 65.4 +/- 1.84%)", "format": "functional"}, "[12]": {"assay": "Cell cycle arrest in human MCF7 cells assessed as G1 phase accumulation at 1 uM after 24 hrs by propidium iodide staining based flow cytometry (reference value: 54.1 +/- 1.52%)", "format": "functional"}, "[13]": {"assay": "Antiproliferative activity against human NCI-H1299 cells after 72 hrs by XTT assay", "format": "functional, cell-based", "conditions": "NCI-H1299, 72 h", "outline": "as §1"}, "HeLa [14]": {"tested_on": "HeLa", "assay": "Disruption of beta-tubulin network in human HeLa cells assessed as induction of abnormal cell division at 1 uM after 24 hrs by DAPI staining based immunofluorescence microscopic analysis"}, "HeLa [15]": {"tested_on": "HeLa", "assay": "Induction of apoptosis in human HeLa cells assessed as early apoptotic cells at 5 uM after 48 hrs by Annexin-V FITC/propidium iodide staining based flow cytometry (reference value: 1.6%)", "format": "functional"}, "[16]": {"assay": "Cell cycle arrest in human HeLa cells assessed as S phase accumulation at 1 uM after 8 hrs by propidium iodide staining based flow cytometry (reference value: 19.2%)", "format": "functional"}, "MCF7": {"tested_on": "MCF7", "assay": "Selectivity ratio of IC50 for human MCF7 cells to IC50 for human RD cells", "format": "functional", "outline": "(§2)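 XTT viability: 1500–2000 cells/well plated by doubling time; compounds added after 24 h, then 72 h further culture without medium change. XTT reagent 4 h at 37 °C, absorbance read at 490 nm. IC50 is the concentration halving absorbance versus untreated cells; triplicate experiments. Ratio is MCF7 IC50 divided by IC50 in the named line.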"}, "[17]": {"assay": "Cell cycle arrest in human NB-1 cells assessed as S phase accumulation at 1 uM after 48 hrs by propidium iodide staining based flow cytometry (reference value: 1.7%)", "conditions": "nb1, 48 h"}, "[18]": {"assay": "Cell cycle arrest in human NB1 hTERT cells assessed as S phase accumulation at 1 uM after 24 hrs by propidium iodide staining based flow cytometry (reference value: 11.8%)", "format": "functional"}, "[19]": {"assay": "Cell cycle arrest in human A549 cells assessed as S phase accumulation at 1 uM after 24 hrs by propidium iodide staining based flow cytometry (reference value: 7.6 +/- 0.63%)", "format": "functional"}, "SH-SY5Y [20]": {"tested_on": "SH-SY5Y", "assay": "Disruption of beta-tubulin network in human SH-SY5Y cells assessed as shorter microtubule bundles around nuclei at 1 uM after 24 hrs by DAPI staining based immunofluorescence microscopic analysis", "format": "cell-based", "outline": "(§3)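 Cells seeded on glass coverslips (1 x 10^5/well), treated 24 h, fixed in 4% paraformaldehyde 15 min, permeabilized with 0.5% Triton X-100, blocked in 5% BSA/PBS, stained overnight at 4 °C with anti-β-tubulin (1:200) then fluorescent secondary antibody; nuclei counterstained with DAPI; microtubule organization and nuclear morphology examined by fluorescence microscopy.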"}, "[21]": {"assay": "Cell cycle arrest in human MCF7 cells assessed as G1 phase accumulation at 1 uM treated for 24 hrs followed by compound washout measured after 24 hrs by propidium iodide staining based flow cytometry (reference value: 61.4%)", "format": "functional"}, "[22]": {"assay": "Antiproliferative activity against human MCF7 cells at 0.5 uM after 72 hrs in presence of 5 uM BCRP inhibitor harmine by XTT assay relative to control", "format": "functional", "outline": "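Mcf7 cells treated after 24 h for 72 h at 37 °C, 5% CO2 with test compound at 0.5 μM alone or combined with harmine (1, 3, 5 μM) or reversan (5, 15, 25 μM). XTT was added for 4 h at 37 °C, absorbance read at 490 nm, and viability compared with control.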"}, "SH-SY5Y [23]": {"tested_on": "SH-SY5Y", "assay": "Disruption of beta-tubulin network in human SH-SY5Y cells assessed as apoptotic nuclei at 1 uM after 24 hrs by DAPI staining based immunofluorescence microscopic analysis", "format": "cell-based", "outline": "as §3"}, "[24]": {"assay": "Cell cycle arrest in human PC3 cells assessed as G2/M phase accumulation at 1 uM after 24 hrs by propidium iodide staining based flow cytometry (reference value: 26.8 +/- 1.69%)", "format": "functional", "conditions": "PC-3"}, "HeLa [25]": {"tested_on": "HeLa", "assay": "Selectivity ratio of IC50 for human MCF7 cells to IC50 for human HeLa cells", "format": "functional", "outline": "as §2"}, "[26]": {"assay": "Cell cycle arrest in human MCF7 cells assessed as S phase accumulation at 1 uM after 24 hrs by propidium iodide staining based flow cytometry (reference value: 21.7 +/- 1.42%)", "format": "functional"}, "A549": {"tested_on": "A549", "assay": "Increase in p53 expression in human A549 cells at 1 uM after 24 hrs by immunoblot method relative to control", "format": "functional", "outline": "(§4)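 After 24 h treatment at 1 μM, cells lysed in Tris pH 8/NaCl/glycerol/NP-40/EDTA buffer with protease inhibitors. Equal lysate amounts run on 10% SDS gels, blotted to nitrocellulose, probed for p53 with GAPDH as loading control, detected by enhanced chemiluminescence. Bands quantified by densitometry against GAPDH and compared with untreated cells; three independent experiments.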"}, "[27]": {"assay": "Antiproliferative activity against human LAN1 cells after 72 hrs by XTT assay", "format": "functional, cell-based", "conditions": "LAN1, 72 h", "outline": "as §1"}, "[28]": {"assay": "Effect on p53 expression in human NB-1 cells at 1 uM after 24 hrs by immunoblot method", "format": "cell-based", "conditions": "nb1, 24 h", "outline": "as §4"}}, "note": "Active and inactive are the calls of the source. The calls are words filed in the database; no cut-off is given here.", "data": [{"smiles": "Cc1[nH]c2c(c1-c1nnc(-c3ccccc3)o1)Cc1ccccc1-2", "values": [{"measurement": "Activity", "setting": "[1]", "result": 82.6, "unit": "%"}, {"measurement": "IC50", "setting": "[2]", "result": 0.77, "unit": "µM"}, {"measurement": "Activity", "setting": "[3]", "result": 25.3, "unit": "%"}, {"measurement": "Activity", "setting": "[4]", "result": 2.1, "unit": "%"}, {"measurement": "Activity", "setting": "[5]", "result": 34.3, "unit": "%"}, {"measurement": "Activity", "setting": "[6]", "result": 13.4, "unit": "%"}, {"measurement": "Activity", "setting": "[7]", "result": 79.9, "unit": "%"}, {"measurement": "Activity", "setting": "[8]", "result": 9.7, "unit": "%"}, {"measurement": "Activity", "setting": "HeLa [9]", "result": 6, "unit": "%"}, {"measurement": "Activity", "setting": "[10]", "result": 0.8, "unit": "%"}, {"measurement": "Activity", "setting": "[11]", "result": 11.4, "unit": "%"}, {"measurement": "Activity", "setting": "[12]", "result": "15.7 to 30.1", "unit": "%"}, {"measurement": "IC50", "setting": "[13]", "result": 0.12, "unit": "µM"}, {"measurement": "Activity", "setting": "HeLa [14]", "result": "Active"}, {"measurement": "Activity", "setting": "HeLa [15]", "result": 4.6, "unit": "%"}, {"measurement": "Activity", "setting": "[16]", "result": 22.2, "unit": "%"}, {"measurement": "Ratio IC50", "setting": "MCF7", "result": "28 - 34"}, {"measurement": "Activity", "setting": "[17]", "result": 2.4, "unit": "%"}, {"measurement": "Activity", "setting": "[18]", "result": 12.3, "unit": "%"}, {"measurement": "Activity", "setting": "[19]", "result": 9.5, "unit": "%"}, {"measurement": "Activity", "setting": "SH-SY5Y [20]", "result": "Active"}, {"measurement": "Activity", "setting": "[21]", "result": 56.8, "unit": "%"}, {"measurement": "Activity", "setting": "[22]", "result": 40, "unit": "%"}, {"measurement": "Activity", "setting": "SH-SY5Y [23]", "result": "Active"}, {"measurement": "Activity", "setting": "[24]", "result": 72, "unit": "%"}, {"measurement": "Ratio IC50", "setting": "HeLa [25]", "result": "28 - 34"}, {"measurement": "Activity", "setting": "[26]", "result": "6.3 to 10.4", "unit": "%"}, {"measurement": "fold change (FC)", "setting": "A549", "result": "2 - 3"}, {"measurement": "IC50", "setting": "[27]", "result": 0.38, "unit": "µM"}, {"measurement": "Activity", "setting": "[28]", "result": "Non-Toxic"}]}]}
